Results published in PubChem BioAssay.
Records with an inconclusive call do not appear.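 The calls were made as follows, unless noted: active = viability at or below 27.92% in each of two runs, the all-compound median minus 4 SD; inconclusive = no clear call, values can overlap the other calls; inactive = the rest.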

How the values were obtained:
[1] = S. cerevisiae growth inhibition in permissive medium (OD615), pilot counter-assay for S. cerevisiae lifespan shortening project, permissive growth control (AID 705;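 active = growth inhibition above 25% in both replicates, a cutoff set 3 SD above the mean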); details: OD615, 24 h, at 10 µM, stronger effect = higher value
Outline: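 System: S. cerevisiae with engineered DeaD lifespan system. Medium: SC raffinose/galactose permissive medium. Doses: single compound dose of 10 µM, 0.25% DMSO final. Schedule: 24 h exposure, 30 °C. Measured by: OD615 turbidity read. Read-out: growth inhibition.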

[2] = S. cerevisiae growth inhibition in restrictive medium, OD615, pilot screen, restrictive growth control, yeast lifespan reduction project (AID 706;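 active = growth inhibition above a set limit, 3 SD over mean compound inhibition, in both replicates, cut at about 43% in these data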;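 also: modified DeaD lifespan yeast strain shifted to restrictive glucose medium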); details: OD615, 48 h, at 10 µM, stronger effect = higher value
Outline: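 Assay system – genetically modified Saccharomyces cerevisiae, DeaD replicative lifespan assay strain · Medium – CSMM-D glucose medium · Doses – 10 µM compound, 0.25% DMSO · Times – 4 h pre-incubation, 48 h exposure at 30 °C · Signal – optical density at 615 nm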

[3] = doxorubicin toxicity protection in MRP-1 cells – H69AR cells, CellTiter-Glo, duplicate, MRP-1 activator project, pilot screen (AID 807;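 active = viability increase at or above a cutoff of the median across tested compounds plus 3 SD, cut at about 8.5% in these data, passing the limit was not always enough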;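 also: compound pretreatment 18-22 h then 72 h combined with doxorubicin; 0% = doxorubicin alone and 100% = vehicle without doxorubicin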); details: H69AR viability with doxorubicin, CellTiter-Glo luminescence; at 10 µM; stronger effect = higher value
[4] = viability of HCT116 without oncogenic beta-catenin – human colon tumor cells, pilot screen (AID 823;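 active = cell viability at or below a set limit in both duplicate runs, the limit being the all-compound median minus 4 SD, cut at about 23% in these data, passing the limit was not always enough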;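 also: 0% = wells killed by 20 µM Hyamine and 100% = untreated DMSO cell wells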); details: HCT116 beta-catenin knockout viability, CellTiter-Glo, 60 h; at 10 µM; stronger effect = lower value
[5] = viability of PTEN-null HCT116 cells – cell-based, HCT116 clonal line, CellTiter-Glo, pilot screen (AID 824); details: HCT116 PTEN-deleted viability, 60 h, at 10 µM, stronger effect = lower value;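 also: 0% = 20 µM Hyamine control and 100% = vehicle cell control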
[6] = RAM pathway blockade in budding yeast – dse1pr::URA3 reporter, 5-FOA selection, pilot screen (AID 869;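 active = inhibition over a set limit, the all-compound mean plus 3 SD, in both replicate runs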;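 also: 0% = DMSO wells with no growth and 100% = 10 µM 1-NA-PP1 with full growth; RAM network block rescues cells from 5-FOA so hits raise OD615 growth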); details: S. cerevisiae dse1pr::URA3 5-FOA growth, OD615, 2 d; at 10 µM; stronger effect = higher value; strain carries analog-sensitive mutant Cbk1 kinase
[7] = RAM signaling pathway blockade in yeast – S. cerevisiae, Pdr1DBD-CYC8 efflux-inhibited sensitized strain, primary screen (AID 1298;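 active = RAM network inhibition above 8.4% in each of two replicates, 3 SD over the compound average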;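 also: 0% = DMSO untreated cells without growth and 100% = 10 µM 1-NA-PP1 full growth; higher means more yeast growth rescued from 5-FOA killing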); details: S. cerevisiae cbk1-as DSE1-URA3 strain, 5-FOA growth OD615, 2 d; at 50 µM; stronger effect = higher value

CCCCn1c(=O)cc(N2CCOCC2)[nH]c1=O
inactive: growth inhibition [1] -16.3% | growth inhibition [2] -20.6% | viability increase [3] 0.83% | viability [4] 99.7% | viability [5] 94.3% | inhibition [6] 1.04% | RAM network inhibition [7] -0.95%

COc1ccc(CCNC(=O)CCn2c(=O)oc3ccccc32)cc1
inactive: growth inhibition [1] -5.1% | growth inhibition [2] -14% | viability increase [3] -1.45% | viability [4] 109% | viability [5] 99.7% | inhibition [6] -0.205% | RAM network inhibition [7] 2.7%

O=c1oc2ccccc2n1Cc1ccccc1Cl
inactive: growth inhibition [1] -1.38% | growth inhibition [2] 8.91% | viability increase [3] -0.37% | viability [4] 97.1% | viability [5] 99.5% | inhibition [6] 1.56% | RAM network inhibition [7] 0.31%

COc1cccc(C(=O)N2CCSC2=S)c1
inactive: growth inhibition [1] -10.4% | growth inhibition [2] 3.34% | viability increase [3] -0.12% | viability [4] 97% | viability [5] 97.5% | inhibition [6] 0% | RAM network inhibition [7] -1.3%

CCC(=O)Nc1nc2ccc3nc(C)sc3c2s1
inactive: growth inhibition [1] -5.17% | growth inhibition [2] 32.5% | viability increase [3] -4.98% | viability [4] 75.3% | viability [5] 81.1% | inhibition [6] 0.415% | RAM network inhibition [7] 2.94%

Cn1c(=O)[nH]c(=O)c2c1nc(NC1CCCCC1)n2CCO
inactive: growth inhibition [1] -16.7% | growth inhibition [2] -22.4% | viability increase [3] -2.15% | viability [4] 102% | viability [5] 97.9% | inhibition [6] 1.19% | RAM network inhibition [7] 3.67%

COc1ccccc1CC1(C)NC(=O)N(CC(=O)N2CC(C)OC(C)C2)C1=O (configuration not stated)
inactive: growth inhibition [1] -25.5% | growth inhibition [2] -15% | viability increase [3] -0.71% | viability [4] 95.5% | viability [5] 97.9% | inhibition [6] 1.68% | RAM network inhibition [7] 1.34%

O=C(CCNS(=O)(=O)c1cccc2nsnc12)NCCc1ccccc1
inactive: growth inhibition [1] 3.27% | growth inhibition [2] -1.99% | viability increase [3] -1.34% | viability [4] 105% | viability [5] 97.6% | inhibition [6] 0.11% | RAM network inhibition [7] 1.2%

O=C(c1ccccc1)c1cccc(NC(=O)c2ccco2)c1
inactive: growth inhibition [1] -8.52% | growth inhibition [2] -5.33% | viability increase [3] -3.35% | viability [4] 92.5% | viability [5] 96.3% | inhibition [6] -0.895% | RAM network inhibition [7] -0.72%

COc1ccc(-c2nc(CS(=O)CC(=O)NC3CCCc4ccccc43)c(C)o2)cc1OC (configuration not stated)
inactive: growth inhibition [1] -8.29% | growth inhibition [2] 3.54% | viability increase [3] -2.94% | viability [4] 84.5% | viability [5] 90.9% | inhibition [6] 1.64% | RAM network inhibition [7] 8.66%

Cn1c(=NC(=O)C2CC2)sc2cccc(F)c21
inactive: growth inhibition [1] -10.3% | growth inhibition [2] 8.25% | viability increase [3] -4.82% | viability [4] 88.3% | viability [5] 89% | inhibition [6] 0.96% | RAM network inhibition [7] 6.98%

CN(C)c1ccc(C2C3C(=O)NC(=O)C3ON2c2ccc(Cl)cc2)cc1 (configuration not stated)
inactive: growth inhibition [1] -0.19% | growth inhibition [2] 2.37% | viability increase [3] -0.83% | viability [4] 102% | viability [5] 98.6% | inhibition [6] 0.735% | RAM network inhibition [7] 4.07%

CCN(CC)c1ccc(C=Nc2ccc(C#N)cc2)c(O)c1
inactive: growth inhibition [1] -18.8% | growth inhibition [2] -19.5% | viability increase [3] -0.93% | viability [4] 99.4% | viability [5] 96.3% | inhibition [6] 1.43% | RAM network inhibition [7] 5.13%

Cc1nc(CNS(=O)(=O)c2ccc3ccccc3c2)cs1
inactive: growth inhibition [1] -0.84% | growth inhibition [2] 3.39% | viability increase [3] -1.37% | viability [4] 97.8% | viability [5] 87.9% | inhibition [6] 2.13% | RAM network inhibition [7] 0%

O=C(NCc1ccc(Cl)c(Cl)c1)c1cccnc1
inactive: growth inhibition [1] -7.96% | growth inhibition [2] 4.69% | viability increase [3] -1.74% | viability [4] 99% | viability [5] 90.9% | inhibition [6] 0.58% | RAM network inhibition [7] 3.32%

O=C(Cn1cc2c(n1)CCCC2)NCC1CCCO1 (configuration not stated)
inactive: growth inhibition [1] -2.07% | growth inhibition [2] 3.85% | viability increase [3] 0.41% | viability [4] 103% | viability [5] 95.9% | inhibition [6] 1.89% | RAM network inhibition [7] 4.01%

COc1ccc(-n2nc3c(c2NC(=O)C24CC5CC(CC(C5)C2)C4)CS(=O)C3)cc1 (configuration not stated)
inactive: growth inhibition [1] 1.36% | growth inhibition [2] 9.3% | viability increase [3] -0.78% | viability [4] 97.2% | viability [5] 93.5% | inhibition [6] -0.08% | RAM network inhibition [7] -1.31%

O=S(=O)(c1ccc(Br)cc1)N1CCn2c(nc3ccccc32)C1
inactive: growth inhibition [1] -6.87% | growth inhibition [2] -3.65% | viability increase [3] -2.52% | viability [4] 101% | viability [5] 97.5% | inhibition [6] 2.46% | RAM network inhibition [7] 6.31%

CCN(CCN(C)C)C(=O)Cn1ncc2c1-c1cc(C)ccc1OC2
inactive: growth inhibition [1] -11% | growth inhibition [2] -0.185% | viability increase [3] -0.91% | viability [4] 94.8% | viability [5] 102% | inhibition [6] 2.43% | RAM network inhibition [7] 2.3%

Cc1nc(CNS(=O)(=O)c2ccc3c(c2)CCCC3)cs1
inactive: growth inhibition [1] -5.81% | growth inhibition [2] -2.64% | viability increase [3] -1.72% | viability [4] 96.7% | viability [5] 73.8% | inhibition [6] 1.51% | RAM network inhibition [7] 0.22%

CCOCCCNC(=O)C(NC(=O)c1ccc2c(c1)OCO2)c1ccc(OC)cc1 (configuration not stated)
inactive: growth inhibition [1] -12.5% | growth inhibition [2] -24.3% | viability increase [3] -2% | viability [4] 101% | viability [5] 96.3% | inhibition [6] 1.6% | RAM network inhibition [7] 3.11%

CCOc1ccc(NC(=O)CSc2nnc(Cc3cccn3C)n2-c2ccc(F)cc2)cc1
inactive: growth inhibition [1] 11.1% | growth inhibition [2] 19.2% | viability increase [3] -4.64% | viability [4] 95.7% | viability [5] 91% | inhibition [6] 1.56% | RAM network inhibition [7] 6.97%

CCN1C(=O)CC(N2CCN(c3ccc(Cl)cc3)CC2)C1=O (configuration not stated)
inactive: growth inhibition [1] -18.6% | growth inhibition [2] -7.02% | viability increase [3] 1.46% | viability [4] 98% | viability [5] 94.6% | inhibition [6] 1.04% | RAM network inhibition [7] 4.19%

O=C(Nc1ccc2c(c1)OCO2)c1ccncc1
inactive: growth inhibition [1] -10.6% | growth inhibition [2] 0.215% | viability increase [3] -0.85% | viability [4] 87.9% | viability [5] 90.1% | inhibition [6] 0.205% | RAM network inhibition [7] 3.42%

Cc1cccc(NC(=O)CN(C)S(=O)(=O)c2cccc3cccnc23)c1
inactive: growth inhibition [1] 2.15% | growth inhibition [2] -0.265% | viability increase [3] 1.15% | viability [4] 96.5% | viability [5] 96.1% | inhibition [6] 0.01% | RAM network inhibition [7] -0.41%

Cc1ccccc1-c1nc(CN2CCC(C(=O)O)CC2)c(C)o1
inactive: growth inhibition [1] 1.1% | growth inhibition [2] -0.365% | viability increase [3] -0.95% | viability [4] 103% | viability [5] 93.9% | inhibition [6] 0% | RAM network inhibition [7] 0.11%

C=CCNc1nc2c(c(=O)n(C)c(=O)n2C)n1Cc1ccc(F)cc1
inactive: growth inhibition [1] -0.85% | growth inhibition [2] -2.67% | viability increase [3] -2.03% | viability [4] 63.3% | viability [5] 66.9% | inhibition [6] 0.835% | RAM network inhibition [7] 2.3%

O=S(=O)(NCCc1cn2ccccc2n1)c1ccc2c(c1)OCCO2
inactive: growth inhibition [1] -2.27% | growth inhibition [2] -2.71% | viability increase [3] -2.56% | viability [4] 105% | viability [5] 97% | inhibition [6] 1.62% | RAM network inhibition [7] 2.25%

O=C(CC(c1ccccc1)c1ccccc1)Nc1ncn[nH]1
inactive: growth inhibition [1] -5.6% | growth inhibition [2] 9.86% | viability increase [3] 4.51% | viability [4] 100% | viability [5] 90.1% | inhibition [6] -0.035% | RAM network inhibition [7] 3.78%

CC1(C)Cc2c(c(N3CCOCC3)nc3sc(C(=O)N4CCCCC4)c(N)c23)CO1
inactive: growth inhibition [1] 2.35% | growth inhibition [2] 29.3% | viability increase [3] -4.48% | viability [4] 100% | viability [5] 96.6% | inhibition [6] 2.62% | RAM network inhibition [7] 3.43%

Cc1nn(-c2ccccc2)c(C)c1NC(=O)Cc1cccs1
inactive: growth inhibition [1] -10.7% | growth inhibition [2] -4.28% | viability increase [3] -2.07% | viability [4] 95.2% | viability [5] 92.1% | inhibition [6] 1.18% | RAM network inhibition [7] 1.1%

COc1ccc(-n2c(=O)c3ccccc3n(CC(=O)NC3CCCC3)c2=O)c(OC)c1
inactive: growth inhibition [1] -4.38% | growth inhibition [2] -22% | viability increase [3] -0.98% | viability [4] 98.2% | viability [5] 96.2% | inhibition [6] 2.04% | RAM network inhibition [7] 3.21%

O=C(CN(Cc1ccccc1F)S(=O)(=O)c1ccc(Cl)cc1)NCCCO
inactive: growth inhibition [1] -12.7% | growth inhibition [2] -2.21% | viability increase [3] -2.15% | viability [4] 102% | viability [5] 93.7% | inhibition [6] 0.495% | RAM network inhibition [7] 1.84%

CN(CC(=O)NCCC1=CCCCC1)S(=O)(=O)c1ccc2c(c1)c(=O)n(C)c(=O)n2C
inactive: growth inhibition [1] -7.74% | growth inhibition [2] -27.4% | viability increase [3] -1.64% | viability [4] 84.4% | viability [5] 76.8% | inhibition [6] 2.88% | RAM network inhibition [7] 4.5%

COc1ccc(-c2nnc(SCC(=O)N3CCN(c4ccccc4)CC3)o2)cc1OC
inactive: growth inhibition [1] -7.28% | growth inhibition [2] 7.65% | viability increase [3] -6.37% | viability [4] 73.7% | viability [5] 90% | inhibition [6] 1.64% | RAM network inhibition [7] 1.67%

Cn1c(NC(=O)Cc2cccs2)cc(=O)n(C)c1=O
inactive: growth inhibition [1] 5.64% | growth inhibition [2] 5.55% | viability increase [3] -0.45% | viability [4] 105% | viability [5] 101% | inhibition [6] 1.26% | RAM network inhibition [7] -2.37%
